In ChEMBL document CHEMBL3407367 (J Med Chem, 2015):
pIC50: −log10 of the molar value. Values after ≈ are worked out from the molar mass of the structure shown. Active and inactive are the calls of the source. No cut-off for these calls is given here. Positions of bridges follow the written chain, without caps; N, C: chain ends. Non-standard residues stand in square brackets, D forms with d. Residues, ends and D or L forms follow the SMILES beside them. Trp(1-Me) = Cn1cc(C[C@H](N)C(=O)O)c2ccccc21; 1Nal = N[C@@H](Cc1cccc2ccccc12)C(=O)O

Tests used:
RPE [1] = experiment: Inhibition of complement activation in human fetal RPE cells assessed as reduction in C5b-9 formation at 1 uM by fluorescence assay in presence of complement-competant human serum; format: cell-based
How it was run: (§1)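 Human fetal RPE cells from two donor lines (081309, 072810) were grown on porous supports in Miller medium with 5% FCS. Peptide (1 µM; one experiment 1, 10, 50 µM) in serum-free medium with 10% human complement serum was premixed 30 min at RT, then incubated overnight at 37 °C. Samples were PFA-fixed and sections immunostained; the confocal C5b-9/ApoE area ratio is given as % of serum-only control; n = 10; Mann–Whitney U.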

RPE [2] = experiment: Inhibition of complement activation in human fetal RPE cells assessed as reduction in C5b-9 formation at 50 uM by fluorescence assay in presence of complement-competant human serum; format: cell-based; how it was run: as §1
[3] = Solubility of the compound in PBS at pH 7.4 after 24 to 48 hrs by spectrophotometry; format: physicochemical
How it was run: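 About 1 mg peptide put in 200 μL PBS pH 7.4 (top reportable value 5 mg/mL). Vortexed 30 s, centrifuged 13000g for 5 min. Supernatant A280 read and converted to concentration by Beer–Lambert, with extinction coefficients from Trp/Tyr count. Samples held at 4 °C and re-read at 24 and 48 h. Mean and standard deviation of three readings per sample.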

Complement C3 = Complement C3 (Homo sapiens, UniProt P01024); experiment: Inhibition of C3 cleavage in human serum assessed as reduction in C5b-9 formation compound preincubated for 15 mins measured 1 hr post LPS stimulation by ELISA
Sequence of Complement C3 (P01024 23-667 limits assumed): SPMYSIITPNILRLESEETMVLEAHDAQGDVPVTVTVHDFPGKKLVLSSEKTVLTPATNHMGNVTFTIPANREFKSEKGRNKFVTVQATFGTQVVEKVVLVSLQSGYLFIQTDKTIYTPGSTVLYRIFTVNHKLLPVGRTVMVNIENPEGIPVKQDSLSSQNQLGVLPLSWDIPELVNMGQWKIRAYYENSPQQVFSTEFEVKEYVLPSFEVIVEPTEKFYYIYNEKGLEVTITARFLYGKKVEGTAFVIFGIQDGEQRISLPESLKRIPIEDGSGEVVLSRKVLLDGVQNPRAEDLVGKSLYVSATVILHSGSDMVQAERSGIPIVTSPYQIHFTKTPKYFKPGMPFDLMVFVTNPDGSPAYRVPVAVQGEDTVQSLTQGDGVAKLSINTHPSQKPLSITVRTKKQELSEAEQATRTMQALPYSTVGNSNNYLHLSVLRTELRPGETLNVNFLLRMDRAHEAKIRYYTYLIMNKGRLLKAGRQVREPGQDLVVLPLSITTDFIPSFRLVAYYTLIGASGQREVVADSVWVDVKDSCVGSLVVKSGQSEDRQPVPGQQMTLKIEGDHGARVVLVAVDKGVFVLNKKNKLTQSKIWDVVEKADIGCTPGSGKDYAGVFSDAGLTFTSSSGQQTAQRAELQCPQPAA
Sequence of Complement C3 (P01024 672-1663 limits assumed): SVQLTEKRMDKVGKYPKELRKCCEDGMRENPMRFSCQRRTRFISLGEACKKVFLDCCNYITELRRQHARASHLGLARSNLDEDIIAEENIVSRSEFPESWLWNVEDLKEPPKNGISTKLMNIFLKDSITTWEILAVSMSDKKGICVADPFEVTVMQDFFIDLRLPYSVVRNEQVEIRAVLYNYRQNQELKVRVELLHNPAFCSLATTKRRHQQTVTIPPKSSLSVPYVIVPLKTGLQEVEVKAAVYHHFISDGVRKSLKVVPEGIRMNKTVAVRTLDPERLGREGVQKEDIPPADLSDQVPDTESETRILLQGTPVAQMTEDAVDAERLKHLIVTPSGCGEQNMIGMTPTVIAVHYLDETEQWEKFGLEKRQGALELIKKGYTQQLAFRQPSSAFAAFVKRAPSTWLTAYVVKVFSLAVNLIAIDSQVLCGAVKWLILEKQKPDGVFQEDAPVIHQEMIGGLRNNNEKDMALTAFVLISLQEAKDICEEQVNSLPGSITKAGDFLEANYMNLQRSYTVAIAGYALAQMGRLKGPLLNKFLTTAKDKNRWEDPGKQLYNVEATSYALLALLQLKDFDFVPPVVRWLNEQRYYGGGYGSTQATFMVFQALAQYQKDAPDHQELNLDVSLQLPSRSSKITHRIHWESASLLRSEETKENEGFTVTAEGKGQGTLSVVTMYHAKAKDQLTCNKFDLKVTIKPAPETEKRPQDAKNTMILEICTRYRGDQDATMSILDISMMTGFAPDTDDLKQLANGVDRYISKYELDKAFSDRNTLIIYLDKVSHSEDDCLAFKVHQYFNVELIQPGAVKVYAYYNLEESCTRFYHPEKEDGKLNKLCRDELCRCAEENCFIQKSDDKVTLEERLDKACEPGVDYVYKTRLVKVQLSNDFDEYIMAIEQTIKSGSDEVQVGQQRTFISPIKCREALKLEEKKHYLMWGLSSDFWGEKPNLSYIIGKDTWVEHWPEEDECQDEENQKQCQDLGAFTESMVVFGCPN

CC[C@H](C)[C@H](NC(=O)[C@H](CO)NC(=O)[C@H](CCCNC(=N)N)NC(C)=O)C(=O)N[C@H]1CSSC[C@@H](C(=O)N[C@H](C(N)=O)[C@@H](C)O)NC(=O)[C@H](CCCNC(=N)N)NC(=O)[C@H](Cc2cnc[nH]2)NC(=O)[C@H](C)NC(=O)CNC(=O)[C@H](Cc2c[nH]c3ccccc23)NC(=O)[C@H](CC(=O)O)NC(=O)[C@H](CCC(N)=O)NC(=O)[C@H](Cc2cccc3ccccc23)NC(=O)[C@H](C(C)C)NC1=O (Ac-RSICV[1Nal]QDWGAHRCT-NH2; disulfide 4-14)
inhibition (RPE [1]): Active

CC[C@H](C)[C@H](N)C(=O)N[C@H]1CSSC[C@@H](C(=O)N[C@H](C(N)=O)[C@@H](C)O)NC(=O)[C@H](CCCNC(=N)N)NC(=O)[C@H](Cc2cnc[nH]2)NC(=O)[C@H](Cc2cnc[nH]2)NC(=O)CNC(=O)[C@H](Cc2c[nH]c3ccccc23)NC(=O)[C@H](CC(=O)O)NC(=O)[C@H](CCC(N)=O)NC(=O)[C@H](C(C)C)NC(=O)[C@H](C(C)C)NC1=O
inhibition (RPE [2]): Active

CC(=O)N[C@@H](CC(N)=O)C(=O)N[C@@H](CCCNC(=N)N)C(=O)N[C@@H](CC(C)C)C(=O)N[C@H]1CSSC[C@@H](C(=O)N[C@H](C(N)=O)[C@@H](C)O)NC(=O)[C@H](CCCNC(=N)N)NC(=O)[C@H](Cc2cnc[nH]2)NC(=O)[C@H](Cc2cccc3ccccc23)NC(=O)CNC(=O)[C@H](Cc2c[nH]c3ccccc23)NC(=O)[C@H](CC(=O)O)NC(=O)[C@H](CCC(N)=O)NC(=O)[C@H](Cc2c[nH]c3ccccc23)NC(=O)[C@H](C(C)C)NC1=O (Ac-NRLCVWQDWG[1Nal]HRCT-NH2; disulfide 4-14)
inhibition (RPE [1]): Active

CC[C@H](C)[C@H](N)C(=O)N[C@H]1CSSC[C@@H](C(=O)N[C@H](C(N)=O)[C@@H](C)O)NC(=O)[C@H](CCCN=C(N)N)NC(=O)[C@H](Cc2cnc[nH]2)NC(=O)[C@H](Cc2cnc[nH]2)NC(=O)CNC(=O)[C@H](Cc2c[nH]c3ccccc23)NC(=O)[C@H](CC(=O)O)NC(=O)[C@H](CCC(N)=O)NC(=O)[C@H](C(C)C)NC(=O)[C@H](C(C)C)NC1=O [COMPSTATIN]
solubility [3]: 4500 µg/mL (≈ 2900 µM)

CC(=O)N[C@@H](CC(N)=O)C(=O)N[C@@H](CCCNC(=N)N)C(=O)N[C@@H](CC(C)C)C(=O)N[C@H]1CSSC[C@@H](C(=O)N[C@H](C(N)=O)[C@@H](C)O)NC(=O)[C@H](CCCNC(=N)N)NC(=O)[C@H](Cc2cnc[nH]2)NC(=O)[C@H](C)NC(=O)CNC(=O)[C@H](Cc2c[nH]c3ccccc23)NC(=O)[C@H](CC(=O)O)NC(=O)[C@H](CCC(N)=O)NC(=O)[C@H](Cc2c[nH]c3ccccc23)NC(=O)[C@H](C(C)C)NC1=O (Ac-NRLCVWQDWGAHRCT-NH2; disulfide 4-14)
inhibition (RPE [1]): Active

CC[C@H](C)[C@H](NC(C)=O)C(=O)N[C@H]1CSSC[C@@H](C(=O)N[C@H](C(N)=O)[C@@H](C)O)NC(=O)[C@H](CCCNC(=N)N)NC(=O)[C@H](Cc2cnc[nH]2)NC(=O)[C@](C)(CC)NC(=O)CNC(=O)[C@H](Cc2c[nH]c3ccccc23)NC(=O)[C@H](CC(=O)O)NC(=O)[C@H](CCC(N)=O)NC(=O)[C@H](Cc2c[nH]c3ccccc23)NC(=O)[C@H](C(C)C)NC1=O
inhibition (RPE [1]): Active

CC[C@H](C)[C@H](NC(C)=O)C(=O)N[C@H]1CSSC[C@@H](C(=O)N[C@H](C(N)=O)[C@@H](C)O)NC(=O)[C@H](CCCNC(=N)N)NC(=O)[C@H](Cc2cnc[nH]2)NC(=O)[C@H](Cc2cccc3ccccc23)NC(=O)CNC(=O)[C@H](Cc2c[nH]c3ccccc23)NC(=O)[C@H](CC(=O)O)NC(=O)[C@H](CCC(N)=O)NC(=O)[C@H](Cc2cn(C)c3ccccc23)NC(=O)[C@H](C(C)C)NC1=O (Ac-ICV[Trp(1-Me)]QDWG[1Nal]HRCT-NH2; disulfide 2-12)
pIC50 (Complement C3): 5.40
solubility [3]: 100 µg/mL (≈ 57 µM)

CC[C@H](C)[C@H](NC(C)=O)C(=O)N[C@H]1CSSC[C@@H](C(=O)N[C@H](C(N)=O)[C@@H](C)O)NC(=O)[C@H](CCCNC(=N)N)NC(=O)[C@H](Cc2cnc[nH]2)NC(=O)[C@H](C)NC(=O)CNC(=O)[C@H](Cc2c[nH]c3ccccc23)NC(=O)[C@H](CC(=O)O)NC(=O)[C@H](CCC(N)=O)NC(=O)[C@H](Cc2cn(C)c3ccccc23)NC(=O)[C@H](C(C)C)NC1=O
solubility [3]: 1900 µg/mL (≈ 1170 µM)

CC[C@H](C)[C@H](NC(C)=O)C(=O)N[C@H]1CSSC[C@@H](C(=O)N[C@H](C(N)=O)[C@@H](C)O)NC(=O)[C@H](CCCNC(=N)N)NC(=O)[C@H](Cc2cnc[nH]2)NC(=O)[C@H](C)NC(=O)CNC(=O)[C@H](Cc2c[nH]c3ccccc23)NC(=O)[C@H](CC(=O)O)NC(=O)[C@H](CCC(N)=O)NC(=O)[C@H](Cc2c[nH]c3ccccc23)NC(=O)[C@H](C(C)C)NC1=O
solubility [3]: 3200 µg/mL (≈ 1980 µM)
inhibition (RPE [1]): Active

CC[C@H](C)[C@H](NC(C)=O)C(=O)N[C@H]1CSSC[C@@H](C(=O)N[C@H](C(N)=O)[C@@H](C)O)NC(=O)[C@H](CCCNC(=N)N)NC(=O)[C@H](Cc2cnc[nH]2)NC(=O)[C@H](Cc2cccc3ccccc23)NC(=O)CNC(=O)[C@H](Cc2c[nH]c3ccccc23)NC(=O)[C@H](CC(=O)O)NC(=O)[C@H](CCC(N)=O)NC(=O)[C@H](Cc2c[nH]c3ccccc23)NC(=O)[C@H](C(C)C)NC1=O (Ac-ICVWQDWG[1Nal]HRCT-NH2; disulfide 2-12)
solubility [3]: 100 µg/mL (≈ 57.5 µM)

CC[C@H](C)[C@H](NC(=O)[C@H](CO)NC(=O)[C@H](CCCNC(=N)N)NC(C)=O)C(=O)N[C@H]1CSSC[C@@H](C(=O)N[C@H](C(N)=O)[C@@H](C)O)NC(=O)[C@H](CCCNC(=N)N)NC(=O)[C@H](Cc2cnc[nH]2)NC(=O)[C@H](C)NC(=O)CNC(=O)[C@H](Cc2c[nH]c3ccccc23)NC(=O)[C@H](CC(=O)O)NC(=O)[C@H](CCC(N)=O)NC(=O)[C@H](Cc2ccc(O)cc2)NC(=O)[C@H](C(C)C)NC1=O
solubility [3]: 5000 µg/mL (≈ 2730 µM)
inhibition (RPE [1]): Active
